Experimental data published in ChEMBL document CHEMBL1132284, “Potent, orally active GPIIb/IIIa antagonists containing a nipecotic acid subunit. Structure-activity studies leading to the discovery of RWJ-53308” (J Med Chem, 1999).

How the values were obtained:
Canis familiaris [1] = assay: Inhibitory activity tested in ex vivo (canine) against ADP-induced platelet aggregation at the dose of 10 mg/kg; format: functional, Canis lupus familiaris
Homo sapiens = species on record: Homo sapiens; assay: In vitro inhibitory potency against human gel filtered platelet (GFP) aggregation; format: functional
Procedure, shortened: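 Human gel-filtered platelets, aggregation induced by thrombin; IC50; n = 2.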

[2] = molecular target: Integrin alpha-IIb/beta-3 (Homo sapiens, UniProt P05106+P08514); assay: In vitro inhibition of biotinylated fibrinogen binding to immobilized fibrinogen receptor.; format: protein-complex assay
Sequence of Integrin alpha-IIb/beta-3 (P05106 27-788 limits assumed): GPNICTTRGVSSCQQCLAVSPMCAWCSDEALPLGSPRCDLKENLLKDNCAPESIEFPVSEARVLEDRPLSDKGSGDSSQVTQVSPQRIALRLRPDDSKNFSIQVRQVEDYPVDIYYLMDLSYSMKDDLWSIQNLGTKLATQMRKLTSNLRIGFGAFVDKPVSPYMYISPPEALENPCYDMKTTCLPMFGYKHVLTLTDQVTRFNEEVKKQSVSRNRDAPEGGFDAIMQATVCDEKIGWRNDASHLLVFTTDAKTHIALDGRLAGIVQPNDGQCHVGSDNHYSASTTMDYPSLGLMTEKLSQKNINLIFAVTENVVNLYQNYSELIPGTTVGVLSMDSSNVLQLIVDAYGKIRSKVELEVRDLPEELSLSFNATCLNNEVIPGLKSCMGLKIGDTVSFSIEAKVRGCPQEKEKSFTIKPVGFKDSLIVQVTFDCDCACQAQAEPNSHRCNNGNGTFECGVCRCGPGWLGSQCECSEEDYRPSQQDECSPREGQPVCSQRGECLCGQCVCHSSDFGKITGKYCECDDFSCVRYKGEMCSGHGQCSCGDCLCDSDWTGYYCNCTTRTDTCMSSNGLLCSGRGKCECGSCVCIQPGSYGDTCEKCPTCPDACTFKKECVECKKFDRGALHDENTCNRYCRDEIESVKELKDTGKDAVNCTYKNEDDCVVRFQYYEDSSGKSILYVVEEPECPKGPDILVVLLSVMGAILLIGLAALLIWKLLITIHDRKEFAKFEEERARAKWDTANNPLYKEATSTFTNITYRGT
Sequence of Integrin alpha-IIb/beta-3 (P08514 32-887 limits assumed): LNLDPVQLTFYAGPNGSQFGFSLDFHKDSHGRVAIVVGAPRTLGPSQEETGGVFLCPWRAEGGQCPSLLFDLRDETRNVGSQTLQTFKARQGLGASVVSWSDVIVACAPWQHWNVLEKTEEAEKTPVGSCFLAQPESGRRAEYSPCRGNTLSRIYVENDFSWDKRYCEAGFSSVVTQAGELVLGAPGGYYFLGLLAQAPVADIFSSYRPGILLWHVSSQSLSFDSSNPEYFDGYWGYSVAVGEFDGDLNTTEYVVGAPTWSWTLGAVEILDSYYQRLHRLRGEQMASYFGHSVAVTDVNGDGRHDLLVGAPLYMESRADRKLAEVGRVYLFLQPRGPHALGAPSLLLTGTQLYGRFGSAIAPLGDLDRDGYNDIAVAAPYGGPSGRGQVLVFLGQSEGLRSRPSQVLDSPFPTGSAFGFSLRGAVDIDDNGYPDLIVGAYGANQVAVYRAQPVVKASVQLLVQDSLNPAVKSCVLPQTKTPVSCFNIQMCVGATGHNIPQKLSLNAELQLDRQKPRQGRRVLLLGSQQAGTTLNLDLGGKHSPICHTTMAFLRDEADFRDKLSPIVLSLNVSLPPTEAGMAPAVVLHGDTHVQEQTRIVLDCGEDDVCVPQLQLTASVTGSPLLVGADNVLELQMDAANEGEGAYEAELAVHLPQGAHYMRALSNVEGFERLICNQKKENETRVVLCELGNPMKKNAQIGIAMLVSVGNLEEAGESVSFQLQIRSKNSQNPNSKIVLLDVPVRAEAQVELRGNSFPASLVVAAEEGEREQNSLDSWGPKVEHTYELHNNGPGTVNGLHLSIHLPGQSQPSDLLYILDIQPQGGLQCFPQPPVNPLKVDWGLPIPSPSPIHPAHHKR
Sequence of Integrin alpha-IIb/beta-3 (P08514 891-1039 limits assumed): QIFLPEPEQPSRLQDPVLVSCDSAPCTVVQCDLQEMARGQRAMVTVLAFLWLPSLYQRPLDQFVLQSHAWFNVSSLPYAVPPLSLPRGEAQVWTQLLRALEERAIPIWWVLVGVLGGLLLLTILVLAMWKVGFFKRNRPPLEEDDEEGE
Procedure, shortened: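 Binding of biotinylated fibrinogen to immobilized purified GPIIb/IIIa, solid phase; IC50; n = 2.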

Canis familiaris [3] = assay: Ex vivo duration of inhibition of ADP-induced canine platelet aggregation by 3 mg/kg.; format: functional, Canis lupus familiaris
Procedure, shortened: (§1)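 Fasted mongrel dogs (8–22 kg, n = 3) given compound orally by stomach tube in 10 mL water. Citrated cephalic-vein blood drawn pre-dose and at 30, 60, 90, 120, 180, 240, 360 min. PRP adjusted to 300 000/μL with PPP, warmed 2 min at 37 °C, and aggregated with 20 μM ADP, read as light transmission. Inhibition is drug versus vehicle; duration is time at ≥50% inhibition.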

Canis familiaris [4] = assay: Inhibitory activity tested in ex vivo (canine) against ADP-induced platelet aggregation at the dose of 1 mg/kg; format: functional, Canis lupus familiaris; procedure, shortened: as §1

Row | SMILES | IC50 (Homo sapiens; Homo sapiens) [nM] | IC50 [2] [nM] | Duration (Canis familiaris [3]) [min] | other results
1 | O=C(O)C[C@H](NC(=O)[C@@H]1CCN(C(=O)/C=C/C2CCNCC2)C1)c1cccnc1 | 140 | 0.58 | 360 | –
2 | O=C(O)CC(NC(=O)C1CCCN(C(=O)CCC2CCNCC2)C1)c1cncc(-c2ccccc2)c1 (centres undefined) | – | 1.8 | – | –
3 | CC(C)(C)C#C[C@@H](CC(=O)O)NC(=O)[C@@H]1CCCN(C(=O)CCC2CCNCC2)C1 | – | 42 | – | –
4 | C[C@H](CC(=O)O)NC(=O)[C@@H]1CCCN(C(=O)CCC2CCNCC2)C1 | 8000 | 13.5 | – | –
5 | O=C(O)CC(NC(=O)C1CCCN(C(=O)CCC2CCNCC2)C1)c1cccnc1 (centres undefined) | – | 3 | – | –
6 | COC(=O)C[C@H](NC(=O)[C@@H]1CCCN(C(=O)CCC2CCNCC2)C1)c1cccnc1 | 41000 | 7.2 | 60 | –
7 | O=C(O)C[C@@H](NC(=O)[C@@H]1CCCN(C(=O)CCC2CCNCC2)C1)c1cccnc1 | 60 | 0.36 | 360 | –
8 | O=C(O)C[C@@H](Cc1ccccc1)NC(=O)[C@@H]1CCCN(C(=O)CCC2CCNCC2)C1 | 970 | 0.37 | – | –
9 | O=C(O)CC(NC(=O)C1CCCN(C(=O)CCC2CCNCC2)C1)c1cncc(-c2cccs2)c1 (centres undefined) | – | 1.5 | – | –
10 | O=C(O)C[C@H](NC(=O)[C@H]1CN(C(=O)CCC2CCNCC2)CCN1)c1cccnc1 | 600 | 1.7 | – | –
11 | O=C(O)C[C@H](NC(=O)[C@@H]1CCCN(C(=O)/C=C/C2CCNCC2)C1)c1cccnc1 | 160 | 0.81 | 210 | –
12 | O=C(O)C[C@@H](C#Cc1ccccc1)NC(=O)[C@@H]1CCCN(C(=O)CCC2CCNCC2)C1 | 3500 | 0.29 | – | –
13 | O=C(C[C@H](NC(=O)[C@@H]1CCCN(C(=O)CCC2CCNCC2)C1)c1cccnc1)OCCC1CCCCC1 | 2200 | 3.8 | 120 | –
14 | N=CN1CCC(CCC(=O)N2CCC[C@@H](C(=O)N[C@@H](CC(=O)O)c3cccnc3)C2)CC1 | 350 | 0.75 | 90 | –
15 | O=C(N[C@H](Cc1ccccc1)[C@@H](O)C(=O)O)[C@@H]1CCCN(C(=O)CCC2CCNCC2)C1 | 210 | 17.9 | – | –
16 | O=C(O)C[C@H](NC(=O)[C@@H]1CCCN(C(=O)CCC2CCNCC2)C1)c1cncc(-c2ccccc2)c1 | 70 | 0.52 | – | –
17 | COc1ccc(-c2cncc(C(CC(=O)O)NC(=O)C3CCCN(C(=O)CCC4CCNCC4)C3)c2)cc1 (centres undefined) | – | 11 | – | –
18 | O=C(O)C[C@H](NC(=O)[C@@H]1CCCN(C(=O)CCC2CCNCC2)C1)c1ccc(-c2ccsc2)nc1 | 200 | 0.37 | 150 | –
19 | O=C(O)C[C@@H](NC(=O)[C@@H]1CCCN(C(=O)CCC2CCNCC2)C1)c1ccc2c(c1)OCO2 | 20 | 0.5 | 180 | –
20 | O=C(O)C[C@H](NC(=O)[C@@H]1CCCN(C(=O)CCC2CCNCC2)C1)c1cncc(Br)c1 | 20 | 0.21 | 180 | –
21 | COc1ncc([C@H](CC(=O)O)NC(=O)[C@@H]2CCCN(C(=O)CCC3CCNCC3)C2)cc1Cl | 90 | 3.8 | 30 | –
22 | O=C(O)CC(NC(=O)C1CCCN(C(=O)CCC2CCNCC2)C1)c1cncc(Br)c1 (centres undefined) | – | 3 | – | –
23 | O=C(O)C[C@@H](NC(=O)[C@@H]1CCCN(C(=O)CCC2CCNCC2)C1)c1cccs1 | 90 | 0.1 | – | –
24 | O=C(O)C[C@H](NC(=O)[C@@H]1CCCN(C(=O)CCC2CCNCC2)C1)c1cncc(CCc2ccccc2)c1 | 30 | 0.66 | 180 | –
25 | O=C(O)CC(NC(=O)C1CCCN(C(=O)CCC2CCNCC2)C1)c1cncc(-c2ccsc2)c1 (centres undefined) | – | 2 | – | –
26 | O=C(O)CC(NC(=O)C1CCCN(C(=O)CCC2CCNCC2)C1)c1cncc(-c2ccc3ccccc3c2)c1 (centres undefined) | – | 57 | – | –
27 | O=C(O)CCNC(=O)[C@@H]1CCCN(C(=O)CCC2CCNCC2)C1 | 270 | 4.8 | 120 | –
28 | C#C[C@H](CC(=O)OCC)NC(=O)CCC(=O)Nc1ccc(C(=N)N)cc1 [XEMILOFIBAN] | 300 | 2 | >180 | –

Continued, in another order:

Row | IC50 (Homo sapiens; Homo sapiens) [nM] | IC50 [2] [nM] | SMILES | Duration (Canis familiaris [3]) [min] | other results
29 | 840 | 0.24 | CN1CCC(CCC(=O)N2CCC[C@@H](C(=O)N[C@H](CC(=O)O)c3ccc4c(c3)OCO4)C2)CC1 | – | Duration (Canis familiaris [1]): 120 min
30 | 40 | 0.1 | O=C(O)C[C@@H](NC(=O)[C@@H]1CCCN(C(=O)CCC2CCNCC2)C1)c1ccc(Cl)s1 | – | –
31 | – | 14 | O=C(O)CC(NC(=O)C1CCCN(C(=O)CCC2CCNCC2)C1)c1cncc(-c2cccc([N+](=O)[O-])c2)c1 (centres undefined) | – | –
32 | – | 12 | COc1ccccc1-c1cncc(C(CC(=O)O)NC(=O)C2CCCN(C(=O)CCC3CCNCC3)C2)c1 (centres undefined) | – | –
33 | 220 | 0.34 | O=C(O)C[C@H](NC(=O)[C@@H]1CCCN(C(=O)CCC2CCNCC2)C1)c1cnc(Cl)c(Cl)c1 | 150 | –
34 | – | 24 | Cc1ccc(-c2cncc(C(CC(=O)O)NC(=O)C3CCCN(C(=O)CCC4CCNCC4)C3)c2)cc1 (centres undefined) | – | –
35 | – | 36 | O=C(O)CC(NC(=O)C1CCCN(C(=O)CCC2CCNCC2)C1)c1cncc(-c2cc3ccccc3o2)c1 (centres undefined) | – | –
36 | 36000 | 48 | CCOC(=O)C[C@@H](NC(=O)[C@@H]1CCCN(C(=O)CCC2CCNCC2)C1)c1ccc2c(c1)OCO2 | <30 | –
37 | 11800 | 66.8 | O=C(O)C[C@@H](NC(=O)[C@@H]1CCCN(C(=O)CCC2CCNCC2)C1)c1ncc(C(F)(F)F)cc1Cl | 30 | –
38 | 80 | 0.22 | O=C(O)C[C@H](C#Cc1ccccc1)NC(=O)[C@@H]1CCCN(C(=O)CCC2CCNCC2)C1 | – | Duration (Canis familiaris [4]): <30 min
39 | – | 26 | O=C(O)CC(NC(=O)C1CCCN(C(=O)CCC2CCNCC2)C1)c1cncc(-c2cccc3ccccc23)c1 (centres undefined) | – | –
40 | – | 11 | COc1cccc(-c2cncc(C(CC(=O)O)NC(=O)C3CCCN(C(=O)CCC4CCNCC4)C3)c2)c1 (centres undefined) | – | –
41 | 1600 | 3.5 | O=C(O)C(O)CNC(=O)[C@@H]1CCCN(C(=O)CCC2CCNCC2)C1 (some centres undefined) | – | –
42 | – | 3.6 | Nc1cccc(-c2cncc(C(CC(=O)O)NC(=O)C3CCCN(C(=O)CCC4CCNCC4)C3)c2)c1 (centres undefined) | – | –
43 | – | 57 | O=C(O)CC(NC(=O)C1CCCN(C(=O)CCC2CCNCC2)C1)c1cncc(-c2ccc(Cl)s2)c1 (centres undefined) | – | –
44 | 30 | 0.24 | C#Cc1cncc([C@H](CC(=O)O)NC(=O)[C@@H]2CCCN(C(=O)CCC3CCNCC3)C2)c1 | – | –
45 | 30 | 0.13 | Cc1ccc([C@H](CC(=O)O)NC(=O)[C@@H]2CCCN(C(=O)CCC3CCNCC3)C2)cn1 | 210 | –
46 | 20 | 0.14 | O=C(O)C[C@H](NC(=O)[C@@H]1CCCN(C(=O)CCC2CCNCC2)C1)c1ccc(Cl)nc1 | 210 | –
47 | 40 | 0.85 | O=C(O)C[C@H](NC(=O)[C@@H]1CCCN(C(=O)CCC2CCNCC2)C1)c1cncc(C#Cc2ccccc2)c1 | – | Duration (Canis familiaris [4]): <30 min
48 | 31000 | 5.6 | CC(C)(C)C#C[C@H](CC(=O)O)NC(=O)[C@@H]1CCCN(C(=O)CCC2CCNCC2)C1 | – | –
49 | – | 0.18 | O=C(O)C[C@@H](NC(=O)[C@@H]1CCCN(C(=O)CCC2CCNCC2)C1)c1cnc2ccccc2c1 (stereo in doubt; 33) | – | –
50 | – | 0.37 | O=C(O)C[C@@H](NC(=O)[C@@H]1CCCN(C(=O)CCC2CCNCC2)C1)c1cnc2ccccc2c1 (stereo in doubt; 34) | – | IC50 (Homo sapiens): 1200 nM
